# According to ChEMBL document CHEMBL3091377, “Small molecule fusion inhibitors: design, synthesis and biological evaluation of (Z)-3-(5-(3-benzyl-4-oxo-2-thioxothiazolidinylidene)methyl)-N-(3-carboxy-4-hydroxy)phenyl-2,5-dimethylpyrroles and related derivatives targeting HIV-1 gp41” (Bioorg Med Chem, 2013):
# Activity calls are given as the source filed them. The rule behind the calls is not given here.
# What was measured:
# [1] = (§1) Inhibition of HIV-1 gp41-mediated 6-helix bundle formation after 30 mins by sandwich ELISA; parameters: species or system Human immunodeficiency virus 1
# Procedure, shortened: (§2)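 Peptide N36 (2 µM) preincubated with compound at graded concentrations, 37 °C, 30 min. C34 (2 µM) then added and incubated a further 30 min at 37 °C. Mixture captured on wells coated with rabbit IgG against gp41 six-helix bundle (10 µg/mL); A450 read. Percent inhibition versus no-compound control; IC50 calculated; triplicate.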
# [2] = test system: Human immunodeficiency virus 1; assay: Antiviral activity against enfuvirtide-resistant HIV-1 NL4-3 harboring gp41 (36G)V38A/N42T mutation infected in human MT2 cells assessed as inhibition of p24 antigen production after 4 days by ELISA; assay type: functional, organism-based
# Procedure, shortened: (§3)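 1 × 10^4 MT-2 cells infected with virus (100 TCID50) in RPMI 1640 with 10% serum, with or without compound at graded concentrations, overnight. Supernatant then replaced with compound-free medium. Day 4 supernatant lysed with 5% Triton X-100. p24 quantified by HIVIG-capture sandwich ELISA with recombinant p24 standard curve, A450. IC50 by CalcuSyn, triplicate, mean ± SD.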
# [3] = test system: Human immunodeficiency virus 1; assay: Antiviral activity against enfuvirtide-resistant HIV-1 NL4-3 harboring gp41 (36G)V38E/N42S mutation infected in human MT2 cells assessed as inhibition of p24 antigen production after 4 days by ELISA; assay type: functional, organism-based; procedure, shortened: as §3
# [4] = test system: Human immunodeficiency virus 1; assay: Antiviral activity against enfuvirtide-resistant HIV-1 NL4-3 harboring gp41 (36G)N42T/N43K mutation infected in human MT2 cells assessed as inhibition of p24 antigen production after 4 days by ELISA; assay type: functional, organism-based; procedure, shortened: as §3
# [5] = test system: Human immunodeficiency virus 1; assay: Antiviral activity against enfuvirtide-resistant HIV-1 NL4-3 harboring gp41 (36G)V38A mutation infected in human MT2 cells assessed as inhibition of p24 antigen production after 4 days by ELISA; assay type: functional, organism-based; procedure, shortened: as §3
# [6] = test system: Human immunodeficiency virus 1; assay: Antiviral activity against enfuvirtide-resistant HIV-1 NL4-3 harboring gp41 (36G)V38A/N42D mutation infected in human MT2 cells assessed as inhibition of p24 antigen production after 4 days by ELISA; assay type: functional, organism-based; procedure, shortened: as §3
# [7] = test system: Human immunodeficiency virus 1; assay: Antiviral activity against enfuvirtide-sensitive HIV-1 NL4-3 harboring gp41 (36G)N42S mutation infected in human MT2 cells assessed as inhibition of p24 antigen production after 4 days by ELISA; assay type: functional, organism-based; procedure, shortened: as §3
# [8] = Selectivity index, ratio of CC50 for human MT2 cells to EC50 for HIV1 3B; assay type: toxicity, cell-based; conditions: read-out: Ratio CC50/EC50
# Procedure, shortened: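 Selectivity index calculated as CC50 (XTT, MT-2 cells, 4 days) divided by EC50 (p24 inhibition in HIV-1 IIIB-infected MT-2 cells).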
# [9] = Cytotoxicity against human MT2 cells after 4 days by XTT assay; assay type: cell-based
# Procedure, shortened: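 XTT assay on MT-2 cells (5 × 10^5/mL mixed with equal volume of compound at graded concentrations). Incubated 4 days, then XTT (1 mg/mL) containing 0.02 µM phenazine methosulphate added. A450 read after 4 h; CC50 calculated as concentration giving 50% cytotoxicity.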
# [10] = test system: Human immunodeficiency virus 1; assay: Antiviral activity against HIV1 3B infected in human MT2 cells assessed as inhibition of p24 antigen production after 4 days by ELISA; assay type: functional, organism-based; conditions: Human immunodeficiency virus 1, 3B, MT2, 96 h
# Procedure, shortened: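 MT-2 cells (1 × 10^4) infected with HIV-1 IIIB at 100 TCID50 in RPMI 1640 with 10% serum (printed "PBS"), compound at graded concentrations overnight. Supernatant then replaced with compound-free medium. Day 4: supernatant lysed in equal volume 5% Triton X-100, p24 quantified by sandwich ELISA against recombinant p24 standard curve. Triplicate; EC50 from percent inhibition.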
# [11] = test system: Human immunodeficiency virus 1; assay: Ratio of IC50 for enfuvirtide-resistant HIV-1 NL4-3 harboring gp41 (36G)V38A/N42T mutation to IC50 for enfuvirtide-sensitive HIV-1 NL4-3 harboring gp41 (36G)N42S mutation; assay type: functional
# Procedure, shortened: (§4)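 MT-2 cells (1 × 10^4) were infected overnight in RPMI 1640 with 100 TCID50 of the NL4-3 (36G) N42S or mutant strain, with graded compound. Medium was then replaced without compound. On day 4, supernatant was lysed in 5% Triton X-100 and p24 measured by HIVIG-capture ELISA (A450, recombinant p24 standard). IC50 was taken from triplicates, and the ratio was mutant IC50 over N42S IC50.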
# [12] = test system: Human immunodeficiency virus 1; assay: Ratio of IC50 for enfuvirtide-resistant HIV-1 NL4-3 harboring gp41 (36G)V38E/N42S mutation to IC50 for enfuvirtide-sensitive HIV-1 NL4-3 harboring gp41 (36G)N42S mutation; assay type: functional; procedure, shortened: as §4
# [13] = test system: Human immunodeficiency virus 1; assay: Ratio of IC50 for enfuvirtide-resistant HIV-1 NL4-3 harboring gp41 (36G)N42T/N43K mutation to IC50 for enfuvirtide-sensitive HIV-1 NL4-3 harboring gp41 (36G)N42S mutation; assay type: functional; procedure, shortened: as §4
# [14] = test system: Human immunodeficiency virus 1; assay: Ratio of IC50 for enfuvirtide-resistant HIV-1 NL4-3 harboring gp41 (36G)V38A mutation to IC50 for enfuvirtide-sensitive HIV-1 NL4-3 harboring gp41 (36G)N42S mutation; assay type: functional; procedure, shortened: as §4
# [15] = test system: Human immunodeficiency virus 1; assay: Ratio of IC50 for enfuvirtide-resistant HIV-1 NL4-3 harboring gp41 (36G)V38A/N42D mutation to IC50 for enfuvirtide-sensitive HIV-1 NL4-3 harboring gp41 (36G)N42S mutation; assay type: functional; procedure, shortened: as §4
# [16] = test system: Human immunodeficiency virus 1; assay: as §1; procedure, shortened: as §2
IC50 [1] [µM],EC50 [10] [µM],Compound,selectivity ratio [8],CC50 at 96 h [9] [µM],also measured
,41.1,Cc1cc(/C=C2\SC(=S)N(Cc3ccccc3Br)C2=O)c(C)n1-c1ccc(O)c(C(=O)O)c1,0.6,25.7,
68,7.1,Cc1cc(/C=C2\SC(=S)N(Cc3ccc(C(=O)O)cc3)C2=O)c(C)n1-c1ccc(O)c(C(=O)O)c1,14.7,105,
22.6,29.1,Cc1cc(/C=C2\SC(=S)N(Cc3ccccc3C(F)(F)F)C2=O)c(C)n1-c1ccc(O)c(C(=O)O)c1,1,28.8,
11.9,3.2,Cc1cc(/C=C2\SC(=S)N(Cc3ccccc3)C2=O)c(C)n1-c1ccc(O)c(C(=O)O)c1,50.2,159,
20.8,12.1,Cc1cc(/C=C2\SC(=S)N(Cc3cccc(C(=O)O)c3)C2=O)c(C)n1-c1ccc(O)c(C(=O)O)c1,> 8.3,> 100,
0.9,19.8,COc1ccc(CN2C(=O)/C(=C/c3cc(C)n(-c4ccc(O)c(C(=O)O)c4)c3C)SC2=S)cc1,3.8,75.3,
9.2,3.9,Cc1cc(/C=C2\SC(=S)N(Cc3cccc(C(F)(F)F)c3)C2=O)c(C)n1-c1ccc(O)c(C(=O)O)c1,6.7,26.3,
10.3,42.7,Cc1cc(/C=C2\SC(=S)N(Cc3ccc(Br)cc3)C2=O)c(C)n1-c1ccc(O)c(C(=O)O)c1,2.2,94.4,
7.8,32.4,Cc1cc(/C=C2\SC(=S)N(Cc3cccc(Br)c3)C2=O)c(C)n1-c1ccc(O)c(C(=O)O)c1,1.5,48.2,
2.1,23.5,COc1cccc(CN2C(=O)/C(=C/c3cc(C)n(-c4ccc(O)c(C(=O)O)c4)c3C)SC2=S)c1,4.4,102,
18.8,17.2,Cc1cc(/C=C2\SC(=S)N(Cc3ccc(C(F)(F)F)cc3)C2=O)c(C)n1-c1ccc(O)c(C(=O)O)c1,2.7,45.9,

# The next lines start with the compound.
Compound,IC50 [1] [µM],EC50 [10] [µM],selectivity ratio [8],CC50 at 96 h [9] [µM],also measured
COC(=O)c1cccc(CN2C(=O)/C(=C/c3cc(C)n(-c4ccc(O)c(C(=O)O)c4)c3C)SC2=S)c1,1.8,0.3,128,38.5,IC50 [2]: 2820 nM; IC50 [3]: 3370 nM; IC50 [4]: 2020 nM; IC50 [5]: 1.74 µM; IC50 [6]: 725 nM; IC50 [7]: 2220 nM
COC(=O)c1ccc(CN2C(=O)/C(=C/c3cc(C)n(-c4ccc(O)c(C(=O)O)c4)c3C)SC2=S)cc1,1.8,1.5,24.6,36.9,IC50 [2]: 1670 nM; IC50 [3]: 2750 nM; IC50 [4]: 2300 nM; IC50 [5]: 4.85 µM; IC50 [6]: 2200 nM; IC50 [7]: 2010 nM
Cc1cc(/C=C2\SC(=S)N(Cc3ccccc3)C2=O)c(C)n1-c1cccc(C(=O)O)c1,45.7,15.3,5.5,83.4,
Cc1cc(/C=C2\SC(=S)N(CCc3ccccc3)C2=O)c(C)n1-c1ccc(O)c(C(=O)O)c1,12.5,6.2,4.2,26,
Cc1cc(/C=C2\SC(=S)N(Cc3ccc(C(C)(C)C)cc3)C2=O)c(C)n1-c1ccc(O)c(C(=O)O)c1,2.6,0.9,61.3,55.2,IC50 [2]: 1780 nM; IC50 [3]: 2670 nM; IC50 [4]: 1960 nM; IC50 [5]: 4.25 µM; IC50 [6]: 2020 nM; IC50 [7]: 473 nM
Cc1cc(/C=C2\SC(=S)N(Cc3ccccc3)C2=O)c(C)n1-c1ccc(Cl)c(C(=O)O)c1,34.3,19.1,3.6,68.3,
Cc1ccc(C)n1-c1ccc(O)c(C(=O)O)c1,37.4,0.7,191,,
enfuvirtide,,,,,Ratio IC50 [11]: >20; Ratio IC50 [12]: >20; Ratio IC50 [13]: >20; Ratio IC50 [14]: >20; Ratio IC50 [15]: >20; IC50 [2]: 1660 nM; IC50 [3]: > 2000 nM; IC50 [4]: > 2000 nM; IC50 [5]: > 2 µM; IC50 [6]: 1540 nM; IC50 [7]: 77 nM
Cc1cc(/C=C2\SC(=S)N(c3ccccc3)C2=O)c(C)n1-c1ccc(O)c(C(=O)O)c1,,35.6,> 2.8,> 100,inhibition [16]: inactive
